Source: ChEMBL document CHEMBL4732107, “Synthesis and anticancer activity evaluation of naphthalene-substituted triazole spirodienones” (Eur J Med Chem, 2021)
Calls of active or inactive are those of the source. No cut-off for these calls is given here.

How the values were obtained:
[1] = Acute toxicity in Kunming mouse assessed as mortality at 10 to 40 mg/kg, ip administered as single dose; type: organism-based; conditions: in vivo, dose 10-40 mg/kg
How it was run: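 Kunming mice in four groups (n = 8, half male, half female) got one intraperitoneal dose of 10, 20 or 40 mg/kg, or vehicle. Body weights were recorded daily after dosing. Eyes, skin and fur were checked for clinical signs. Mortality was recorded. Mice were dissected to look for ascites and to assess liver volume.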

[2] = tested on: MDA-MB-231; assay: Induction of apoptosis in human MDA-MB-231 cells measured after 24 hrs by annexin V-FITC/propidium iodide staining based flow cytometry; type: functional, cell-based; conditions: dose 0.1-1 µM
[3] = tested on: 4T1; assay: Induction of apoptosis in mouse 4T1 cells implanted in mouse at 2 mg/kg, ip administered daily for 12 days measured post last dose by H and E staining based microscopic analysis; type: functional, organism-based; conditions: time 12.0 day
How it was run: (§1)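 Orthotopic 4T1-bearing mice (n = 6 per group) were dosed i.p. daily with vehicle, compound at 1 or 2 mg/kg, or doxorubicin at 1 mg/kg. At the end of treatment, tumors and major organs (liver, spleen) were harvested and photographed. Sections were H&E stained and examined by microscope.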

[4] = tested on: 4T1; assay: Antitumor activity against mouse 4T1 cells implanted in mouse assessed as tumor growth inhibition at 1 mg/kg, ip administered daily for 12 days relative to control; type: functional; conditions: 4T1, ip, 288 h, time 12 day, read-out: TGI
How it was run: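 Mice bearing orthotopic 4T1 tumors were randomized into 4 groups (n = 6) once tumors reached about 100 mm2. Groups received vehicle, test compound at 1 or 2 mg/kg, or doxorubicin at 1 mg/kg, given i.p. every day. Body weight and tumor volume were recorded daily. Tumors were excised and weighed at the end, and inhibition was calculated against the saline control.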

[5] = tested on: MDA-MB-231; assay: Induction of apoptosis in human MDA-MB-231 cells assessed as viable cells at 1 uM measured after 24 hrs by annexin V-FITC/propidium iodide staining based flow cytometry (reference value: 90.9%); type: functional; conditions: read-out: Activity
[6] = tested on: MDA-MB-231; assay: Induction of apoptosis in human MDA-MB-231 cells assessed as necrotic cells at 1 uM measured after 24 hrs by annexin V-FITC/propidium iodide staining based flow cytometry (reference value: 4.74%); type: functional
[7] = tested on: MDA-MB-231; assay: Induction of apoptosis in human MDA-MB-231 cells assessed as late apoptotic cells at 0.1 uM measured after 24 hrs by annexin V-FITC/propidium iodide staining based flow cytometry (reference value: 2.84%); type: functional
[8] = target: T1, Aurora kinase A (Homo sapiens, UniProt O14965); assay: Inhibition of AURKA (unknown origin)
T1 sequence (O14965 whole entry): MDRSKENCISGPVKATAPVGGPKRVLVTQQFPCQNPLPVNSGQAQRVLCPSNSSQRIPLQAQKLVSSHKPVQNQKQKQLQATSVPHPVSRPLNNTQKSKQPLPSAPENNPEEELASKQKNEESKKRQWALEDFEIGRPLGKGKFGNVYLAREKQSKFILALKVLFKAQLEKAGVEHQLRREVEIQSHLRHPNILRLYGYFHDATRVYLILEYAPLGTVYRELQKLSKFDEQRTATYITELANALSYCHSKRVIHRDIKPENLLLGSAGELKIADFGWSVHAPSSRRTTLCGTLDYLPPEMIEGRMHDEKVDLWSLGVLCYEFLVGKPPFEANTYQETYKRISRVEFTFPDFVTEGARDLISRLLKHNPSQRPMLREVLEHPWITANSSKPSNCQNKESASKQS
How it was run: (§2)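 Kinase inhibition was measured in two independent repeats, and IC50 is reported as their average with SD.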

[9] = Toxicity in mouse implanted with mouse 4T1 cells assessed as increase in spleen size at 2 mg/kg, ip administered daily for 12 days measured post last dose; type: organism-based; conditions: in vivo, 288 h, time 12 day; how it was run: as §1
[10] = target: Mitogen-activated protein kinase 10 (Homo sapiens, UniProt P53779); assay: Inhibition of MAPK10 (unknown origin); how it was run: as §2
Sequence of Mitogen-activated protein kinase 10 (P53779 whole entry): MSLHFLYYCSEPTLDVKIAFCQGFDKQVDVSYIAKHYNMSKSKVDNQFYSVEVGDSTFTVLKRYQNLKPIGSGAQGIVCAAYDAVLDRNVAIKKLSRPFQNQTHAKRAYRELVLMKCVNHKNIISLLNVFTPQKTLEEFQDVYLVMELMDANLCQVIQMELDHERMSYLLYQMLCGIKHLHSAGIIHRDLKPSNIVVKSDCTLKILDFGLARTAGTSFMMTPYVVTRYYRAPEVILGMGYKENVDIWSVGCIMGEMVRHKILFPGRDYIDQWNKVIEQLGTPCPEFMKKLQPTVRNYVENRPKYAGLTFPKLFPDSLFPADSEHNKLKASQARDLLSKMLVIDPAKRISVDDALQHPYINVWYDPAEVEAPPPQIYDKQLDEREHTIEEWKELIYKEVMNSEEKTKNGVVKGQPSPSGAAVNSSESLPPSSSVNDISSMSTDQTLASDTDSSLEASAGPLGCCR

SMILES: O=C1C=CC2(C=C1)OCC(=O)N2c1nc(-c2cccc3ccccc23)nn1-c1ccccc1
- Activity [1]: Non-Toxic
- Activity [2]: Dose-dependent effect
- Activity [3]: Active
- inhibition in vivo at 1 mg/kg [4]: 18.2%
- viability at 1 µM [5]: 35.7%
- Activity [6]: 13.1%
- Activity [7]: 2.69%
- IC50 [8]: > 100 µM
- Activity [9]: Toxic
- IC50 [10]: > 100 µM
